Screening data (PubChem BioAssay)
Only some compounds are listed: those with a hit (about 1.8% of all), similar ones and a draw of the others.
M4 PAM – positive allosteric modulators of human muscarinic M4 receptor; P08173; CHO-K1 hM4/Gqi5, Fluo-8 calcium fluorescence, ACh EC20; 0% = ACh EC20, 100% = maximal ACh; activation, % at 3 µM; hit rate 0.4% among 360,000; AID 624126;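 active means activation above its plate's cutoff, the mean activation of sample wells plus 3 SD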
CHRM4 antagonist – blocks acetylcholine activation of human M4 receptor; AID 624125; P08173; CHO-hM4 cells, ACh EC80, Fluo-8 calcium fluorescence; hit rate 0.73% among 360,000; inhibition, % at 3 µM;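 active means inhibition above its plate's cutoff, the mean inhibition of sample wells plus 3 SD, cut at about 27% in these data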
CHRM5 agonist – CHRM5 agonism in calcium assay; CHO-K1 hM5 cells, Fluo-8 calcium fluorescence; 0% DMSO wells, 100% maximal acetylcholine response; activation, % at 3 µM; P08912; hit rate 0.19% among 360,000; AID 624037;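 active means activation above the run's mean over test compounds plus 3 SD, cut at about 23% in these data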;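 further: signal is peak over basal fluorescence ratio across the kinetic read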
Target sequence (P08912 whole entry, looked up): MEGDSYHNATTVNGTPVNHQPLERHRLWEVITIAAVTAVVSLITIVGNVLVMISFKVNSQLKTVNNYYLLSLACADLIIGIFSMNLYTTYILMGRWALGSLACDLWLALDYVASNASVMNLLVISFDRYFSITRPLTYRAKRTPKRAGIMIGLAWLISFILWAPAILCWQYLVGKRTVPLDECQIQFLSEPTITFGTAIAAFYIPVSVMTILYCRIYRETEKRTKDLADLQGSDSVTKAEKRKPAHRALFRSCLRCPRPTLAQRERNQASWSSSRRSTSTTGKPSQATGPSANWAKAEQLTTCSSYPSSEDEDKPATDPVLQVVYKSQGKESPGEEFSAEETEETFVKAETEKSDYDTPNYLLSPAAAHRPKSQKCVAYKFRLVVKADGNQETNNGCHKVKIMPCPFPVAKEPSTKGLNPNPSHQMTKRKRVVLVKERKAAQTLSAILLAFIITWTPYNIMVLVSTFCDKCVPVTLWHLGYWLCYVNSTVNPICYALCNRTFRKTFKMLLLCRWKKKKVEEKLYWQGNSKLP
CHRM4 agonist – agonists of human muscarinic M4 receptor (CHRM4). hit rate 0.14% among 360,000. CHO-K1 hM4/Gqi5, Fluo-8 calcium fluorescence; vehicle 0%, full acetylcholine response 100%. AID 624127. P08173. activation, % at 3 µM;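 active means activation above the run mean over all test wells plus 3 SD, cut at about 32% in these data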;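 further: peak over basal fluorescence ratio per well then scaled between controls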
M5 PAM – positive allosteric modulators of human muscarinic M5 receptor; CHO-K1 hM5, Fluo-8 calcium, ACh EC20 PAM; 0% = ACh EC20, 100% = ACh EC100; AID 624038; P08912; hit rate 0.3% among 360,000; activation, % at 3 µM;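 active means activation above the run cutoff, the mean activation of all test compounds plus 3 SD, cut at about 18% in these data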
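System: CHO-K1 hM5 cells. Reagent: acetylcholine, EC20 level. Compound dosing: single dose, 3 µM nominal final test concentration. Timing: Post-acetylcholine fluorescence recording 140 s. Detection: Fluo-8 calcium fluorescence. Read-out: % activation, ACh-normalized. Benchmarks: ACh EC20 and EC100 wells. Repeats: singlicate, one well per test compound.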
M5 antag – antagonists of human muscarinic M5 receptor (CHRM5); AID 624040; hit rate 0.59% among 360,000; inhibition, % at 3 µM; CHO-hM5 cells, Fluo-8 calcium fluorescence, ACh EC80;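 active means inhibition above a per-plate cutoff, the mean of that plate's test compounds plus 3 SD, cut at about 27% in these data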
Large screens that a line does not name were inactive.

Cc1ccc(CSCC(=O)Nc2ccccc2C(=O)O)cc1	M4 PAM 15.0
Cc1ccc2nc(N3CCN(C(=O)c4ccco4)CC3)c3nncn3c2c1	none
O=C(Nc1ccccc1)Nc1ccccc1C(=O)NCc1ccccc1	none
NCCCC(=O)N1c2ccccc2Sc2ccccc21	CHRM4 antagonist 42.5, M5 antag 67.2
Cc1ccc(CS(=O)(=O)c2ncc(Cl)c(C(=O)Nc3ccc(OC(F)F)cc3)n2)cc1	CHRM4 antagonist 55.8
CC(=O)c1cccc(NS(=O)(=O)c2cc(OCC(N)=O)c(C)cc2Cl)c1	none
O=C1C(F)=CC(COC(c2ccccc2)(c2ccccc2)c2ccccc2)OC1n1cc(F)c(=O)[nH]c1=O (stereo unspecified)	CHRM4 antagonist 34.2
O=c1[nH]c(C2CCN(S(=O)(=O)c3ccccc3F)CC2)nc2c1nnn2Cc1ccc2c(c1)OCCO2	none
O=C(O)c1ccc(CNCc2ccccc2Cl)cc1	none
CCC(=O)NC(C)C(c1cccs1)N1CCOCC1 (stereo unspecified)	none
S=C(Nc1ccc(Cl)cc1)NC1CCCCC1	none
NC(=O)N1c2ccccc2C=Cc2ccccc21	none
CN1CCCC(C#CC(O)(c2ccccc2)c2ccccc2)C1 (stereo unspecified)	CHRM4 antagonist 74, M5 antag 98
CN1CCN(C(=O)C2=C[C@@H](c3coc4ccccc4c3=O)C[C@@H](OCCCCO)O2)CC1	M4 PAM 23.9
O=C(C[n+]1cc(-c2ccc(Cl)cc2)n2c1CCC2)Nc1nc(-c2ccccc2)cs1	none
Cc1sc2ncnc(N3CCCC(C)C3)c2c1C (stereo unspecified)	none
S=C(NCc1ccc(Cl)cc1)NC1CCN(Cc2ccccc2)CC1	CHRM4 antagonist 27, CHRM4 agonist 45
CC(=O)Nc1ccc(-c2ccnc3c2CC(C)(C(=O)Nc2cccc(OC(F)(F)F)c2)O3)cc1 (stereo unspecified)	none
CS(=O)(=O)N1CCCC(C(=O)Nc2cccc(F)c2)C1 (stereo unspecified)	M5 PAM 18
CC1CCN(CCCCOc2ccc(C(=O)c3ccccc3)cc2)CC1	CHRM4 antagonist 42
CC(C)(C)C(=O)N1CCN(C(c2ccccc2)c2ccccc2)CC1	none
C=C1[C@@H](CCO)N(S(=O)(=O)C(C)(C)C)C[C@@H]1C	none
CCc1ccc(-c2nc(CN3CCC(C(=O)N4CCN(c5ccccn5)CC4)CC3)c(C)o2)cc1	none
CCCC(=O)Nc1nnc(SCC(=O)N2CCCCC2)s1	none
CN(C)S(=O)(=O)c1cccc(-c2nnc(SCC(=O)NCCCCCC(=O)O)n2-c2ccc(F)cc2)c1	M4 PAM 25
O=C(OCn1ncc(Cl)c(Cl)c1=O)c1cccc(C(F)(F)F)c1	CHRM4 antagonist 58
CC(c1ccccc1)n1c(-c2cccs2)nc2c(c(=O)c3ccccc3n2C)c1=O (stereo unspecified)	none
CCN(CC)C(=O)N1c2ccccc2Sc2ccccc21	none
Nc1nc(-c2ccc3c(c2)CCCC3)c(CC(=O)O)s1	CHRM4 antagonist 29
CN1CCCN=C1COC(=O)C(O)(c1ccccc1)C1CCCCC1 (stereo unspecified)	CHRM4 antagonist 99, M5 antag 99
Cc1cccc(C)c1NC(=O)COC(=O)c1c2c(nc3ccccc13)/C(=C\c1ccc3c(c1)OCO3)CCC2	CHRM4 antagonist 37, CHRM5 agonist 49, CHRM4 agonist 88
COC(=O)c1cn(NC(=O)c2cc(OC)c(OC)c(OC)c2)c(=O)c2ccccc12	M5 PAM 24
CCOC(=O)C1CN(S(=O)(=O)c2cccs2)c2ccc(CC(=O)OC)cc2O1 (stereo unspecified)	none
